Results of several laboratories.
Protocols differ between the studies behind these lines.
Target: Serine/threonine-protein kinase 32B (STK32B, Homo sapiens, UniProt Q9NY57)

SMILES | assay | setting | remaining binding [%]
CN(C)c1nccc(-c2cnc3ncccn23)n1 | binding | 1 µM | 88
O=C(c1ccc(Nc2ncc(Cl)c(-c3ccc(Cl)s3)n2)cc1)N1CCC(N2CCCC2)CC1 | binding, competition with immobilised ligand | 1 µM | 100
FC(F)(F)c1ccc2c(c1)nc(-c1cccnc1)n2C1CC1 | cell-free assay, competition with immobilised ligand | 1 µM | 100
N[C@H]1CCN(c2nccc(-c3cnn4ncccc34)n2)C1 | binding | 1 µM | 100
CCC(=O)N[C@H]1CC[C@@H](C(=O)N(C)c2ccc(-c3nc4ccccc4o3)cc2)C1 | cell-free assay, competition with immobilised ligand | 1 µM | 98
Nc1ncc2c(n1)-c1c([nH]c3ccc(C#CC4CC4)cc13)CCCC2 | binding, competition with immobilised ligand | 1 µM | 100
F[C@@H]1CCN(c2nccc(-c3cnn4ncccc34)n2)C1 | binding | 1 µM | 100
O=C(c1ccc(Nc2nccc(-c3cc4ccccc4s3)n2)cc1)N1CCC(N2CCCC2)CC1 | binding, competition with immobilised ligand | 1 µM | 100
C[C@@H](c1cccc(C#N)c1)n1cc(Cl)cc(C(N)=O)c1=N | cell-free assay, competition with immobilised ligand | 1 µM | 100
COc1cnc(Nc2cccc(S(N)(=O)=O)c2)nc1N1CCN(c2ccccc2)C(=O)C1 | binding, competition with immobilised ligand | 1 µM | 90
CN(C)c1nccc(-c2cnn3ncccc23)n1 | binding | 1 µM | 100
O=C(NCCCN1CCOCC1)c1ccc(Nc2nccc(-c3cc4ccccc4s3)n2)cc1 | binding, competition with immobilised ligand | 1 µM | 100
Cc1c(NC(=O)c2cc(C(N)=O)nc3cc(F)ccc23)c(C(F)(F)F)nn1Cc1ccc(C#N)cc1 | cell-free assay, competition with immobilised ligand | 1 µM | 100
c1cnn2ncc(-c3ccnc(N4CCC45COC5)n3)c2c1 | binding | 1 µM | 93
O=C(Nc1c[nH]nc1C(=O)NC1CCNCC1)c1cc(F)cc(F)c1 | binding, competition with immobilised ligand | 1 µM | 57
O=C(NCCCC1CCCCC1)c1ccc(CNC(=O)c2cnn(-c3ccccc3)c2C(F)(F)F)cc1 | cell-free assay, competition with immobilised ligand | 0.1 µM | 100
CNC(=O)[C@@H]1CC[C@@H](n2c(-c3ccc4cnccc4c3)nc3ccc(C(=O)NCc4cccc(C(N)=O)c4)cc32)C1 | binding, competition with immobilised ligand | 1 µM | 100
COc1ncc2cc3ccccc3nc2c1C#N | cell-free assay, competition with immobilised ligand | 5 µM | 84
CO[C@@H](C)c1c(Nc2ccc([C@H](N(C)C(=O)C3CCS(=O)(=O)CC3)C(F)(F)F)cc2)cnc2cc(Cl)nn12 | cell-free assay, competition with immobilised ligand | 1 µM | 89
C[C@H]1CCN(c2nccc(-c3cnn4ncccc34)n2)C1 | binding | 1 µM | 100
